# Rows were chosen to be rich in hits. Some 4.1% of all compounds tested hit in one or more screens of this group.
# hERG rescue = hERG (human) protection from proarrhythmic block | activation (rescue from dofetilide block), less the hit threshold, % at 10 µM | CHO-hERG, FluxOR thallium flux, dofetilide IC70 present | Q12809 | AID 1511 | 310,000 compounds, 0.51% hits;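 active means activation above the mean of controls blocked by dofetilide plus 5 SD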;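 further: thallium influx through hERG after potassium depolarization seen as dye fluorescence rise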
# KCNQ1 pot = human KCNQ1 channel potentiation or activation | B-score at 10 µM | 310,000 compounds, 0.35% hits | CHO-K1 KCNQ1, thallium flux FluxOR fluorescence; hits give high values | P51787 | AID 2648;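 active means fluorescence ratio B-score, a plate-corrected score, at least three library SD, with initial intensity B-score within 5 SD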
# Target sequence (P51787 whole entry, looked up): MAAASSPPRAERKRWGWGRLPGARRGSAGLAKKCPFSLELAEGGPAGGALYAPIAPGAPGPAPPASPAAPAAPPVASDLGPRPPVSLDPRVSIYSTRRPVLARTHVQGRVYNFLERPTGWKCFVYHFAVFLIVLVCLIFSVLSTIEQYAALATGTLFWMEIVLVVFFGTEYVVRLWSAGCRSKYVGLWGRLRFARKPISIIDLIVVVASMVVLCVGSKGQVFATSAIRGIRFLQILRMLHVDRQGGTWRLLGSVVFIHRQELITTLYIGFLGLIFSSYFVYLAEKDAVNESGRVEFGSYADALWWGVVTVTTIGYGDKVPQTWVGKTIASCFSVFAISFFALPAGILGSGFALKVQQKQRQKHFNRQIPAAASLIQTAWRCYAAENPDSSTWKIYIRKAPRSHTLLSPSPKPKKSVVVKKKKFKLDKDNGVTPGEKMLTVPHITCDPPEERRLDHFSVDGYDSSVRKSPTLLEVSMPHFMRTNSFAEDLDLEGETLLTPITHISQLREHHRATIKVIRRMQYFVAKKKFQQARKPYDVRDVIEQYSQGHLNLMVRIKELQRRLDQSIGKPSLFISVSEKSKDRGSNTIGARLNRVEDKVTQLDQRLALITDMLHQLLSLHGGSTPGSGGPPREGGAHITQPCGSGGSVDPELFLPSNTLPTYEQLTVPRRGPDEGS
#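 Test system: CHO-K1 cells stably expressing KCNQ1 / Medium: assay buffer / Also added: depolarizing K+/Tl+ stimulus, K2SO4 and Tl2SO4 each 12.5 mM in 5x stock / Incubation: 90 min dye loading and 20 min compound exposure, both at room temperature / Signal: thallium influx via FluxOR fluorescence, kinetic imaging / Evaluation: B score of baseline-normalized fluorescence ratio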
# KCNK9 block = inhibitors of human KCNK9 two-pore domain potassium channel; 310,000 compounds, 1.2% hits; AID 488922; HEK293 KCNK9, FluxOR thallium flux fluorescence; hits give low values; B-score at 10 µM; Q9NPC2;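 active means ratio B-score over 3 SD below the library mean, with starting fluorescence within 5 SD of its mean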;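 further: negative B-score means less thallium flux so channel inhibition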
# KCNQ1 block = inhibitors of human KCNQ1 potassium channel. P51787. CHO-K1 KCNQ1, FluxOR thallium flux fluorescence; hits give high values. B-score at 10 µM. 310,000 compounds, 1.3% hits. AID 2642;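 active means compounds whose thallium flux B-score, printed positive for inhibition, exceeds three library SD while starting fluorescence stays within three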;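 further: channel opened by potassium depolarization with thallium stimulus after 20 min compound exposure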
# KCNK3 block = human KCNK3 channel inhibition, primary screen. O14649. CHO-KCNK3 thallium flux, FluxOR fluorescence; hits give low values. B-score at 10 µM. 340,000 compounds, 0.84% hits. AID 602410;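 active means B-score under library mean minus 4 SD, starting fluorescence ratio at most library mean plus 5 SD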;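 further: more negative B-score means stronger inhibition of thallium flux through KCNK3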
# KCC2 mod = modulators of human KCC2 chloride dependent transport; Q9H2X9; KCC2 cells, thallium flux FluoZin-2 fluorescence; B-score of Tl+ flux slope (higher = more flux/activation; lower = inhibition) at 10 µM; 190,000 compounds, 2.2% hits;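 active means thallium flux slope and its plate-corrected score both differing from the plate sample mean at a set confidence after two filtering rounds, in either direction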;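 further: slope of fluorescence scaled to starting intensity during 10 to 20 s after thallium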
# KCNK9 inh conf = human KCNK9 inhibitor confirmation | shares compounds with KCNK9 block | HEK293 KCNK9 cells, FluxOR thallium flux fluorescence | inhibition, % at 10 µM | 4,900 compounds, 43% hits | AID 492992;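 active means thallium signal inhibited by more than 5 SD of the compound-free buffer control wells, on both duplicate plates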;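 further: 0% = assay buffer control wells without compound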
# Kir21 sel = mouse Kir2.1 off-target activity of KCNK9 modulators | shares compounds with KCNK9 block | Kir2.1 cells, FluxOR thallium flux fluorescence | inhibition, % at 10 µM | 4,900 compounds, 4% hits;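 active means thallium signal drop more than 5 SD beyond the mean of the no-compound control wells, seen in both duplicate plates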;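 further: signal is fluorescence rise after thallium addition divided by baseline fluorescence; plate controls were assay buffer only for no effect and full block by chlorpromazine control for full effect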
# HEK293 Tl ctr = non-induced cell nonspecific activity of KCNK9 modulators; shares compounds with KCNK9 block; non-induced KCNK9-HEK293, FluxOR thallium flux; inhibition, % at 10 µM; 4,900 compounds, 40% hits; AID 492997;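 active means thallium signal drop beyond 5 SD of the untreated control mean, on both duplicate plates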;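 further: plate controls were buffer only IC0 wells for no effect and SID17386958 at its maximal inhibitory level for full effect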
# KCNK3 inh conf = human KCNK3 channel inhibition, confirmation assay; ratio percent of control, % at 10 µM; shares compounds with KCNK3 block; 2,400 compounds, 99% hits; CHO-KCNK3 thallium flux, FluxOR fluorescence; 0% buffer, 100% carvedilol maximal block;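 active means ratio percent of control, averaged over triplicates, above buffer control mean plus 5 SD, cut at about 64% in these data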;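 further: ratio is the fluorescence rise from min to max over baseline after thallium stimulus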
# KCNK3 uninduced = activity in cells without induced KCNK3 expression; shares compounds with KCNK3 block; non-induced KCNK3 parental cells, FluxOR thallium flux; hits give low values; thallium flux ratio (lower = more inhibition) at 10 µM; 2,400 compounds, 40% hits; AID 651747;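 active means thallium flux ratio, averaged over three wells, more than 5 SD below the buffer control mean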;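 further: host cells are CHO cells without KCNK3 induction; ratio is peak minus trough fluorescence over baseline then normalized to buffer controls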
# Starred values were filed as active, the others as inactive; i = inactive; x = not tested or not shown.
SMILES,hERG rescue,KCNQ1 pot,KCNK9 block,KCNQ1 block,KCNK3 block,KCC2 mod,KCNK9 inh conf,Kir21 sel,HEK293 Tl ctr,KCNK3 inh conf,KCNK3 uninduced
O=CNc1c(Br)cc2c(c1Br)Cc1cc(Br)ccc1-2,x,x,x,x,i,x,x,x,x,x,x
COc1ccc(N2CC(C)Cn3c2nc2c3c(=O)n(Cc3ccc(C)cc3)c(=O)n2C)c(OC)c1 (centres undefined),-14.7,i,i,i,i,-2.23,i,i,i,x,x
O=C(CSCC(=O)N1CCCc2ccccc21)Nc1nc(-c2ccccc2)cs1,-18.9,i,-17.5*,i,-11.9*,2.2,23.0%*,i,i,118.7*,0.144*
COCCN1Cc2cccc(C(=O)Nc3cccc(-c4nc5ccccc5[nH]4)c3)c2C1=O,-18.1,i,-13.4*,i,-10*,-1.86,58.5%*,i,i,120.3*,0.152*
Cc1ccc(C)c(NC(=S)NCc2ccccc2)c1,-11.7,i,i,i,i,x,x,x,x,x,x
CC(C)(CCc1ccccn1)C(=O)CCCc1ccccn1,x,x,x,x,i,x,x,x,x,x,x
C=CCNC(=S)NNC(=O)c1ccc(OCCC)cc1,-2.3,i,i,i,i,-0.289,x,x,x,x,x
CC1CN(C2CCCCC2)C(=S)NC1=O (centres undefined),x,x,x,x,i,x,x,x,x,x,x
O=C(CCn1nnnc1CN1CCOCC1)N1CCC(c2ccccc2F)C1 (centres undefined),-6.0,i,i,i,i,x,x,x,x,x,x
CCn1c(C(=O)N2CCC(C(=O)NCCCSC3CCCCC3)CC2)cc2sccc21,-20.7,i,i,i,-9.26*,0.231,i,i,i,92.3*,i
COc1ccc(/C=N/NC(=O)c2ccccc2OCc2ccccc2)c(OC)c1,-19.6,i,-20.7*,11*,-12.5*,x,72.5%*,i,i,126.0*,0.141*
COc1ccc(/C=N/NC(=O)c2ccoc2C)cc1COc1c(C)cccc1C,-14.0,i,-11.4*,12*,-12.8*,-1.02,47.5%*,i,i,113.0*,0.138*
CCN(C(=O)CSc1nc2ccc(O)cc2c(=O)n1-c1ccc(OC)c(OC)c1)C1CCS(=O)(=O)C1 (centres undefined),x,x,x,x,i,x,x,x,x,x,x
COC(=O)c1nn(-c2ccccc2)c(-c2ccccc2)c1C(=O)c1ccccc1,-11.2,i,-9.41*,i,-8.86*,-1.32,48.0%*,i,i,106.3*,i
CC(C)c1ccccc1NC(=O)COC(=O)c1c2c(nc3ccccc13)CCN(Cc1ccccc1)C2,-34.1,i,-11.5*,i,-9.73*,-1.19,65.5%*,i,i,132.3*,0.141*
COc1ccccc1CNS(=O)(=O)c1cc(-c2cc(C)no2)ccc1C(C)C,-15.7,i,-11.1*,6*,-9.5*,x,59.5%*,i,37.5%*,119.0*,0.139*
O=S(=O)(NCc1csc(-c2cccnc2)n1)c1ccc(Cl)s1,-10.3,i,i,i,i,1.78,x,x,x,x,x
Cc1cc(C)n(C(=O)c2ccc(C)c(Br)c2)n1,-6.7,i,i,i,i,x,i,i,i,x,x
NC(N)=Nc1nc(-c2ccccc2)c2ccccc2n1,-20.8,i,-9.61*,i,i,0.649,27.0%*,i,i,x,x
O=C(COC(=O)c1ccccc1[N+](=O)[O-])NCCCc1ccccc1,-5.2,i,i,i,i,x,x,x,x,x,x
COc1ccc(NC(=O)/C(C#N)=C\c2ccc(N3CCOCC3)o2)cc1,-22.1,i,-8.73*,10*,-11.5*,i,48.5%*,35.5%*,76.5%*,131.7*,0.0913*
CCOCCOC(=O)COC(=O)c1ccccc1NC(=O)c1ccccc1,-13.0,i,i,i,i,0.879,i,i,i,x,x
Oc1ccccc1C=Nc1ccccc1-c1nc2ccccc2[nH]1,-6.9,i,i,i,i,0.658,x,x,x,x,x
CSc1cccc(NC(=O)c2cccc3cccnc23)c1,-4.3,i,-9.6*,i,-9.71*,x,27.5%*,i,31.5%*,88.0*,i
CCOC(=O)CSc1nc2sc3c(c2c(=O)n1-c1ccccc1)CCN(C(C)C)C3,-3.8,i,i,i,i,x,x,x,x,x,x
SMILES,hERG rescue,KCNQ1 pot,KCNK9 block,KCNQ1 block,KCNK3 block,KCC2 mod,KCNK9 inh conf,Kir21 sel,HEK293 Tl ctr,KCNK3 inh conf,KCNK3 uninduced
COc1cccc(NC(=O)CN(C)C(=O)c2cn(-c3ccccc3)nc2-c2cccs2)c1,-24.1,i,i,i,i,x,x,x,x,x,x
Cc1noc(C)c1COc1ccccc1C(=O)NNC(=O)c1ccccc1,-7.6,i,i,i,i,x,x,x,x,x,x
CCCSc1nc(=S)n(Cc2ccccc2)c(C)c1C(C)=O,-4.5,i,-13.2*,i,i,-0.0201,66.5%*,i,i,x,x
C/C(=N\NC(=O)COc1ccc(C(C)(C)C)cc1)c1ccccc1,-12.4,i,i,i,i,0.566,x,x,x,x,x
Oc1ccc(-c2n[nH]c(=S)n2Cc2ccco2)cc1,-13.1,i,i,i,i,1.39,x,x,x,x,x
CCOC(=O)C(CCCOc1cccc(CC)c1)C(=O)OCC,-4.9,i,i,i,-10.2*,-1.53,i,i,i,107.7*,i
CC1CCCCN1S(=O)(=O)c1ccc(NC(=O)c2cccs2)cc1 (centres undefined),-11.9,i,-8.68*,i,i,x,41.0%*,i,i,88.3*,i
O=C(Nc1ccccc1N1CCCC1)C1CCN(S(=O)(=O)c2cccc(C(F)(F)F)c2)CC1,-13.4,i,i,i,i,x,x,x,x,x,x
CCC(=O)c1ccccc1OCCCN1CCC(Cc2ccccc2)CC1,-17.4,i,i,i,-10.1*,x,i,i,i,88.0*,0.132*
C[C@]12CC[C@@H]3c4ccc(O)cc4CC[C@H]3[C@@H]1CC[C@@H]2OC(=O)CCC1CCCC1,-7.6,i,i,i,i,x,x,x,x,x,x

# High-throughput results from PubChem.
